Experimental data: ChEMBL document CHEMBL1821622, “Thiazole- and imidazole-containing peptidomimetic inhibitors of protein farnesyltransferase” (Bioorg Med Chem Lett, 2011)
Values belong to the compound of their own block, whether it stands above or below them. Activity calls are given as the source filed them. The calls are words filed in the database; no cut-off is given here.

Tests used:
[1] = (§1) Inhibition of rat recombinant FTase using Dansyl-Gly-Cys-Val-Leu-Ser-OH peptide and farnesyl-pyrophosphate substrates measured every 15 seconds for 5 mins by fluorescent assay
[2] = (§2) Inhibition of cell proliferation in RASMC cells after 72 hrs by Coulter Counter method; format: functional, cell-based, Rattus norvegicus
Summary of the method: (§3)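 Rat aortic SMCs were seeded at 2 × 10^5 cells per 35 mm dish in DMEM with 10% FCS. Cells were counted after trypsinization. DMSO was at most 0.5% final. IC50 came from linear regression of log concentration vs logit.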

RASMC [3] = test: Inhibition of rat Ftase in RASMC cells assessed as reduction in Ras prenylation at 2 uM after 72 hrs by Western blot analysis; format: cell-based
Summary of the method: (§4)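 Rat SMCs were seeded at 4 × 10^5 per 60 mm dish and taken through the same serum arrest and restimulation as the proliferation assay, with 72 h exposure. Cells were lysed for 30 min on ice in Tris pH 7.5/NaCl/NP-40 buffer with inhibitors and cleared at 15,000g. Protein was measured by BCA. Lysates were run on reducing SDS-PAGE and immunoblotted with anti-Ras (RAS10) using ECL. The slower band is unprenylated Ras; the faster band is prenylated Ras.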

RASMC [4] = test: as §2; format: functional, cell-based; details: Rattus norvegicus; summary of the method: as §3
RASMC [5] = test: Inhibition of rat Ftase in RASMC cells assessed as reduction of Ras prenylation at 50 to 100 uM after 72 hrs by Western blot analysis relative to control; format: cell-based; summary of the method: as §4
Rattus norvegicus = organism: Rattus norvegicus; test: as §1
[6] = Rattus norvegicus, RASMC, 72 h, read-out: IC50

IC50 ([1]; read-out: IC50): 415 nM
Structure (SMILES): CSCC[C@H](NC(=O)c1ccc(NC(=O)CCc2csc(SC)n2)cc1-c1ccccc1C)C(=O)O

Structure (SMILES): CSCC[C@H](NC(=O)c1ccc(NC(=O)CCc2csc(SC)n2)cc1-c1ccccc1C)C(=O)OC(C)C
IC50 ([2]; rasmc): Not Active

IC50 [1]: Not Active
Structure (SMILES): CSCC[C@H](NC(=O)c1ccc(NC(=O)Cc2csc(SC)n2)cc1-c1ccccc1C)C(=O)O

IC50 ([1]; read-out: IC50): 122 nM
Structure (SMILES): CSCC[C@H](NC(=O)c1ccc(NC(=O)Cc2c[nH]c(S)n2)cc1-c1ccccc1C)C(=O)O

IC50 ([1]; read-out: IC50): 9 nM
Structure (SMILES): CSCC[C@H](NC(=O)c1ccc(NC[C@@H](N)CS)cc1-c1ccccc1)C(=O)O

IC50 [1]: Not Active
Structure (SMILES): CSCC[C@H](NC(=O)c1ccc(NC(=O)CCc2c[nH]c(S)n2)cc1-c1ccccc1C)C(=O)O

IC50 ([1]; read-out: IC50): 538 nM
Structure (SMILES): CSCC[C@H](NC(=O)c1ccc(NC(=O)Cc2csc(S)n2)cc1-c1ccccc1C)C(=O)O

Structure (SMILES): CSCC[C@H](NC(=O)c1ccc(NC(=O)Cc2csc(N)n2)cc1-c1ccccc1C)C(=O)OC(C)C
IC50 [2, 6]: 107000 nM

Structure (SMILES): CCC(C)(C)C(=O)O[C@H]1C[C@@H](C)C=C2C=C[C@H](C)[C@H](CC[C@@H]3C[C@@H](O)CC(=O)O3)[C@H]21
inhibition (RASMC [3]): Active

Structure (SMILES): CSCC[C@H](NC(=O)c1ccc(NC(=O)Cc2csc(S)n2)cc1-c1ccccc1C)C(=O)OC(C)C
IC50 [2, 6]: 21000 nM

IC50 ([1]; read-out: IC50): 526 nM
Structure (SMILES): CSCC[C@H](NC(=O)c1ccc(NC(=O)CCc2csc(S)n2)cc1-c1ccccc1C)C(=O)O

Structure (SMILES): CSCC[C@H](NC(=O)c1ccc(NC(=O)CCc2csc(N)n2)cc1-c1ccccc1C)C(=O)OC(C)C
IC50 ([2]; rasmc): Not Active

inhibition (Rattus norvegicus): Dose-dependent effect
IC50 ([1]; read-out: IC50): 49 nM
Structure (SMILES): CSCC[C@H](NC(=O)c1ccc(NC(=O)Cc2csc(N)n2)cc1-c1ccccc1C)C(=O)O
inhibition (RASMC [4]): Dose-dependent effect
inhibition (RASMC [5]): Dose-dependent effect

IC50 ([1]; read-out: IC50): 390 nM
Structure (SMILES): CSCC[C@H](NC(=O)c1ccc(NC(=O)CCc2csc(N)n2)cc1-c1ccccc1C)C(=O)O

Structure (SMILES): CSCC[C@H](NC(=O)c1ccc(NC(=O)Cc2c[nH]c(S)n2)cc1-c1ccccc1C)C(=O)OC(C)C
IC50 [2, 6]: 226000 nM

Structure (SMILES): CSCC[C@H](NC(=O)c1ccc(NC(=O)CCc2csc(S)n2)cc1-c1ccccc1C)C(=O)OC(C)C
IC50 [2, 6]: 25000 nM

Structure (SMILES): CSCC[C@H](NC(=O)c1ccc(NC(=O)CCc2c[nH]c(S)n2)cc1-c1ccccc1C)C(=O)OC(C)C
IC50 [2, 6]: 34000 nM

Structure (SMILES): CSCC[C@H](NC(=O)c1ccc(NC(=O)Cc2csc(SC)n2)cc1-c1ccccc1C)C(=O)OC(C)C
IC50 ([2]; rasmc): Not Active
